Data reported in ChEMBL document CHEMBL1275490, “Antifungal resistance of Candida glabrata vaginal isolates and development of a quantitative reverse transcription-PCR-based azole susceptibility assay” (2008).

How the values were obtained:
Assay type in all cases: functional
Nakaseomyces glabratus [1] = assay: Antifungal activity against Candida glabrata clinical isolate overexpressing CDR1 gene obtained from cervicovaginal candidiasis patient assessed as resistant isolates by broth microdilution method
In short: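 Cervicovaginal swab isolates were classed by CLSI M27-A2 broth microdilution MIC. For expression, RNA came from mid-log cultures, column-purified and DNase-treated. Duplex qRT-PCR measured CDR1 (also PDH1, PDR1) against ACT1 as control, in triplicate independent amplifications from the same RNA. A ≥3-fold rise in CDR1 expression […].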

Nakaseomyces glabratus [2] = assay: Antifungal activity against Candida glabrata clinical isolate obtained from vulvovaginal candidiasis patient assessed as susceptible isolates by broth microdilution method
In short: (§1)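 C. glabrata isolates were recovered from cervicovaginal swabs. Species was identified by in-house species-specific real-time PCR and confirmed on chromogenic Candida agar. Susceptibility was tested by CLSI M27-A2 broth microdilution, and isolates were classed as S, S-DD or R from the MIC. Voriconazole categories used proposed breakpoints.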

Nakaseomyces glabratus [3] = assay: Antifungal activity against Candida glabrata clinical isolate obtained from cervicovaginal candidiasis patient assessed as susceptible dose-dependent isolates by broth microdilution method; in short: as §1
Nakaseomyces glabratus [4] = assay: Antifungal activity against Candida glabrata clinical isolate obtained from vulvovaginal candidiasis patient assessed as resistant isolates by broth microdilution method; in short: as §1
Nakaseomyces glabratus [5] = assay: Antifungal activity against Candida glabrata clinical isolate obtained from cervicovaginal candidiasis patient assessed as susceptible isolates by broth microdilution method; in short: as §1

| SMILES | Activity (Nakaseomyces glabratus [1]) [%] | Activity (Nakaseomyces glabratus [2]) [%] | Activity (Nakaseomyces glabratus [3]) [%] | Activity (Nakaseomyces glabratus [4]) [%] | Activity (Nakaseomyces glabratus [5]) [%] |
| --- | --- | --- | --- | --- | --- |
| OC(Cn1cncn1)(Cn1cncn1)c1ccc(F)cc1F [FLUCONAZOLE] | 26.9 | 15.2 | 42.2 | 51.8 | 30.9 |
| Clc1ccc(COC(Cn2ccnc2)c2ccc(Cl)cc2Cl)c(Cl)c1 (stereo not given) [MICONAZOLE] | – | – | 0 | – | 100 |
| C[C@@H](c1ncncc1F)[C@](O)(Cn1cncn1)c1ccc(F)cc1F [VORICONAZOLE] | 24 | – | 13.7 | – | 62.3 |
